Results on 16 molecules are retold here after PubChem BioAssay.

Molecules are shown by their SMILES. Where “and” joins values, the source holds several entries; their conditions need not be identical. Equal values may be shown once. Calls of active or inactive are those of the source.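 Rule for the calls, unless noted: active = viability at or below 10% of carrier control in both of two separate runs; inconclusive = viability at or below 10% in only one of the two runs; inactive = the rest.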

The nature of test [1]: reducers of endogenous Her2 protein level, primary screen, SKBR3 breast tumor cells, AlphaScreen, ATP viability (AID 461;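 active = Her2 level under about 52% in both replicate screens, with viability over 70% of control, limit read from the data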;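 for Her2 level: lower value means less Her2 protein in the cells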;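 for viability: percent of carrier control wells set as 100% viability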). The conditions noted are these: 18-24 h, measured here: SKBR3 viability, ATP luminescence, at 10 µM. A general note: Alpha assays give light when donor and acceptor beads are brought close together.
The target of test [2] is Receptor tyrosine-protein kinase erbB-2 (Homo sapiens) (UniProt P04626). The description is as above. The following applies: 18-24 h, at 10 µM, stronger effect = lower value.
Receptor tyrosine-protein kinase erbB-2 (Homo sapiens), sequence (P04626 whole entry, looked up): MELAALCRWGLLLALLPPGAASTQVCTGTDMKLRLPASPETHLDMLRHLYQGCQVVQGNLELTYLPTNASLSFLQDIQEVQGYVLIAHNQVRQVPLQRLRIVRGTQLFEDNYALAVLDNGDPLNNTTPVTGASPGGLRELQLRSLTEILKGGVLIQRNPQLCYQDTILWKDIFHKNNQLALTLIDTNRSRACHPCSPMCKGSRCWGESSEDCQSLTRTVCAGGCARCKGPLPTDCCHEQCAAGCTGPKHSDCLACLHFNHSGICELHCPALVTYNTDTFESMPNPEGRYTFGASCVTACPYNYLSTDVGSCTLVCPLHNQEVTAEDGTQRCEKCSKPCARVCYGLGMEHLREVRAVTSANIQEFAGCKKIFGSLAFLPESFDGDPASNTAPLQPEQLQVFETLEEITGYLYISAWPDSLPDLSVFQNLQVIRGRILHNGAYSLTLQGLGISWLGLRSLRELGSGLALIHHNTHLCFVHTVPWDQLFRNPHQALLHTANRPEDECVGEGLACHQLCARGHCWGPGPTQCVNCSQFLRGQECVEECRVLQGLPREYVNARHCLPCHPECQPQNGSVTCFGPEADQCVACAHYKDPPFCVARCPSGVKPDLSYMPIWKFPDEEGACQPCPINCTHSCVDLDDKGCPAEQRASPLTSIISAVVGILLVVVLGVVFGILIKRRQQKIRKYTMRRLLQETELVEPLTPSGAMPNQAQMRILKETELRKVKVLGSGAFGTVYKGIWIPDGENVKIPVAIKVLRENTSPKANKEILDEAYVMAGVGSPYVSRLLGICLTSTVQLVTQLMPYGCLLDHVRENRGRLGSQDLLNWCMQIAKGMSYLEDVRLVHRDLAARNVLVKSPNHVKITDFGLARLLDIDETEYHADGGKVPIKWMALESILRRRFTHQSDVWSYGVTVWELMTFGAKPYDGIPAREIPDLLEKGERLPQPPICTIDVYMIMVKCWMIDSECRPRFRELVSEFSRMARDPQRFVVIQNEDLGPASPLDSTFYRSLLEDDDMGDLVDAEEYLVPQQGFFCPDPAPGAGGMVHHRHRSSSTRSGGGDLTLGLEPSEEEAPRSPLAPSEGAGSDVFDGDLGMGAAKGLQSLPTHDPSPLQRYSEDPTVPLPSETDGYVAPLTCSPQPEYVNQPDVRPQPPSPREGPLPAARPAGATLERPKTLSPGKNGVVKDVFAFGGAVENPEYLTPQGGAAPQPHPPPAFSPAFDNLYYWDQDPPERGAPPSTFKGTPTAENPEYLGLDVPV
Test [3] in a line: SK-BR-3 cell growth inhibitors, pilot screen, 24 h, human (AID 572).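 Note: compound exposure lasted between 18 and 24 h rather than exactly 24 h; 100% = carrier-treated control wells.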 The conditions noted are these: SK-BR-3 viability, CellTiter-Glo luminescence, at 10 µM, stronger effect = lower value. (In general: Cellular ATP, detected with luciferase, serves as a proxy for viable cell number.)
Test [4] can be described thus: HUVEC growth inhibition – cell-based, human, primary screen (AID 575;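 active = viability at or below 30% in both replicate assays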;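 note: 100% = median of untreated cell wells with 0.1% DMSO on each plate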). The conditions noted are these: HUVEC proliferation, CellTiter-Glo luminescence, 72 h; at 10 µM; stronger effect = lower value. The method in brief:
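Test system – primary HUVEC, no more than 12 passages · Dosing – one dose, 10 µM final, 0.1% DMSO · Times – 72 h treatment at 37 °C · Measured by – ATP-based CellTiter-Glo luminescent read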

Test [5] is described as follows: growth inhibitors of H69AR lung tumor, primary screen, human, duplicate replicates (AID 580;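 active = viability at or under a set limit in both replicates, limit being median viability minus 3 SD, cut at about 48% in these data, passing the limit was not always enough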;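 note: 100% = mean luminescence of untreated wells and 0% = no signal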). The conditions noted are these: H69AR lung tumor cells viability, ATP luminescence, 72 h; at 10 µM; stronger effect = lower value.
Test [6] in a line: reversal of MRP1-mediated doxorubicin resistance, pilot screen, H69AR cells, doxorubicin co-treatment (AID 601;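 active = viability loss from added drug above about 55%, and viability with drug at most 40%, in both replicates, limit read from the data, passing the limit was not always enough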). The conditions noted are these: CellTiter-Glo, 72 h, at 10 µM; for differential viability (reversal): stronger effect = higher value.
Test [7] can be described thus: 384-well plate pilot, post-Golgi transport modulator project, inhibition of yeast transport mutant growth (AID 636; in the data active = inhibition above about 31%). The following applies: absorbance 615 nm, about 18 h, stronger effect = higher value.
Test [8] can be described thus: growth suppression of yeast trafficking mutant, preliminary HTS, modulators of trafficking downstream of Golgi apparatus project, 1536-format plate, OD 615 nm (AID 637; in the data active = inhibition above about 30%). The conditions noted are these: yeast transport mutant growth, absorbance 615 nm, 18 h; stronger effect = higher value.
The mark [9] stands for this setting: H69AR cells + 2 uM doxorubicin, measured here: viability with 2 uM doxorubicin, stronger effect = lower value.
The mark [10] stands for this setting: H69AR cells, compound alone cytotoxicity.

Usually viability stands for a read-out of living cells in per cent, often relative to untreated cells. The term inhibition denotes the change of the read-out against control, counted positive when it falls. Consider `Cc1ccc2cc3cc(C(=O)N4CC(C)CC(C)C4)oc3nc2c1` (stereo not given), for which the viability in test [1] is 108%; in test [3], 108% (inactive); in test [4], 69.3% (inactive); in test [5], 89.2% (inactive); in test [6] (setting [9]), 85.5%; in test [6] (setting [10]), 89.2%. The Her2 level in test [2] is 78.5% (inactive). For the same molecule, the differential viability (reversal) in test [6] (H69AR cells + 2 uM doxorubicin) is 3.71% (inactive). Moreover, the inhibition is -2.47% (inactive) in test [7] and -6.35% (inactive) in test [8].

As for `Cc1ccc(-c2cc(C(=O)NCc3ccc4c(c3)OCO4)no2)cc1`, the viability in test [1] was 96%; in test [3], 96% (inactive); in test [4] it was 84.9% (inactive); in test [5], 90.8% (inactive); in test [6] (setting [9]), 84.9%; in test [6] (setting [10]), 90.8%. In test [2], the Her2 level was 77% (inactive). For the same molecule, the differential viability (reversal) in test [6] (H69AR cells + 2 uM doxorubicin) was 5.94% (inactive). Further, the inhibition is -7.43% (inactive) in test [7] and -0.33% (inactive) in test [8].

With `Cc1cc(Cl)c(S(=O)(=O)N2CCN(c3ccc(F)cc3)CC2)cc1OCC(N)=O`, the viability is 82.5% in test [1]; 82.5% (inactive) in test [3]; 97.1% (inactive) in test [4]; 80.5% (inactive) in test [5]; 79.3% in test [6] (setting [9]); 80.5% in test [6] (setting [10]). For the same molecule, in test [2], the Her2 level is 100% (inactive). Also, the differential viability (reversal) in test [6] (H69AR cells + 2 uM doxorubicin) is 1.14% (inactive). For the same molecule, the inhibition in test [7] is -5.66% (inactive); in test [8], 8.85% (inactive).

For `Nc1ccc(C(=O)O)c(O)c1`, the viability in test [1] was 100%; in test [3], 100% (inactive) and 130% (inactive); in test [4] it was 105% (inactive) and 87.5% (inactive); in test [5], 78.2% (inactive) and 90.7% (inactive); in test [6] (setting [9]) it was 107% and 84.1%; in test [6] (setting [10]), 78.2% and 90.7%. Also, the Her2 level in test [2] is 113% (inactive). Moreover, the differential viability (reversal) in test [6] (H69AR cells + 2 uM doxorubicin) is -28.9% (inactive) and 6.59% (inactive). For the same molecule, the inhibition is -1.82% (inactive) in test [7] and 15.8% (inactive) in test [8].

Turning to `CC(=O)Nc1ccc(S(=O)(=O)N2CCC(NC(C)=O)(c3cccc(F)c3)CC2)cc1`, the viability in test [1] is 89%; in test [3], 89% (inactive); in test [4], 100% (inactive); in test [5] it was 104% (inactive); in test [6] (setting [9]), 90.5%; in test [6] (setting [10]), 104%. Besides, the Her2 level in test [2] was 79% (inactive). Also, in test [6] (H69AR cells + 2 uM doxorubicin), the differential viability (reversal) was 13% (inactive). The inhibition in test [7] was -6.89% (inactive); in test [8], 0.82% (inactive).

In the case of `COc1ccc(Cn2c(-c3ccco3)nc3oc4ccccc4c(=O)c3c2=O)cc1`, the viability was 87.5% in test [1]; 87.5% (inactive) in test [3]; 101% (inactive) in test [4]; 98.2% (inactive) in test [5]; 84% in test [6] (setting [9]); 98.2% in test [6] (setting [10]). In test [2], the Her2 level is 92.5% (inactive). The differential viability (reversal) in test [6] (H69AR cells + 2 uM doxorubicin) was 14.2% (inactive). Besides, the values for the inhibition in test [7] and in test [8] were -0.67% (inactive) and 6.45% (inactive), respectively.

As for `c1coc(Cn2nnnc2CN2CCN(C3CCCC3)CC2)c1`, the viability is 90.5% in test [1]; 90.5% (inactive) in test [3]; 92.8% (inactive) in test [4]; 93.2% (inactive) in test [5]; 88.6% in test [6] (setting [9]); 93.2% in test [6] (setting [10]). In addition, in test [2], the Her2 level is 107% (inactive). Further, the differential viability (reversal) in test [6] (H69AR cells + 2 uM doxorubicin) is 4.64% (inactive). For the same molecule, the results for the inhibition in test [7] and in test [8] were -4.67% (inactive) and -8.41% (inactive), respectively.

For `O=C(NCC(c1cccnc1)N1CCN(c2ccccc2)CC1)c1ccc2c(c1)OCO2` (stereo not given), the viability in test [1] is 92%; in test [3] it was 92% (inactive); in test [4], 105% (inactive); in test [5] it was 90.8% (inactive); in test [6] (setting [9]), 98.2%; in test [6] (setting [10]), 90.8%. Besides, in test [2], the Her2 level is 94% (inactive). Further, in test [6] (H69AR cells + 2 uM doxorubicin), the differential viability (reversal) is -7.41% (inactive). For the same molecule, the inhibition in test [7] was -4.46% (inactive); in test [8], 12.9% (inactive).

Turning to `Cn1c(-n2c(-c3ccco3)nc3ccccc3c2=O)nc2ccccc21`, the viability in test [1] is 83%; in test [3], 83% (inactive); in test [4], 89.9% (inactive); in test [5], 90.3% (inactive); in test [6] (setting [9]) it was 85%; in test [6] (setting [10]), 90.3%. Further, the Her2 level in test [2] was 98% (inactive). For the same molecule, the differential viability (reversal) in test [6] (H69AR cells + 2 uM doxorubicin) is 5.28% (inactive). Further, the inhibition in test [7] is -1.47% (inactive); in test [8] it was 6.56% (inactive).

For the molecule `COc1cc(OC)cc(C(=O)N2CCN(C(=O)c3ccc(OC)c(OC)c3)CC2)c1`, the viability in test [1] is 100%; in test [3], 100% (inactive); in test [4] it was 86.1% (inactive); in test [5], 92.4% (inactive); in test [6] (setting [9]), 103%; in test [6] (setting [10]) it was 92.4%. Besides, the Her2 level in test [2] was 104% (inactive). Moreover, the differential viability (reversal) in test [6] (H69AR cells + 2 uM doxorubicin) was -11.1% (inactive). The inhibition was -1.84% (inactive) in test [7] and -6.45% (inactive) in test [8].

As for `COCC(=O)N(c1ccc(C(C)C)cc1)C1C=CS(=O)(=O)C1` (stereo not given), the viability is 93.5% in test [1]; 93.5% (inactive) in test [3]; 78.9% (inactive) in test [4]; 89.6% (inactive) in test [5]; 88.8% in test [6] (setting [9]); 89.6% in test [6] (setting [10]). In test [2], the Her2 level was 80% (inactive). Besides, the differential viability (reversal) in test [6] (H69AR cells + 2 uM doxorubicin) is 0.84% (inactive). In addition, the inhibition in test [7] is -3.08% (inactive); in test [8] it was 0.83% (inactive).

With `COCCNc1nc(SCC(=O)N2CCN(c3ccccc3)CC2)nc2ccccc12`, the viability in test [1] was 72%; in test [3] it was 72% (inactive); in test [4], 84.4% (inactive); in test [5], 84.3% (inactive); in test [6] (setting [9]) it was 73.9%; in test [6] (setting [10]), 84.3%. In addition, the Her2 level in test [2] was 81.5% (inactive). In test [6] (H69AR cells + 2 uM doxorubicin), the differential viability (reversal) is 10.4% (inactive). The figures for the inhibition in test [7] and in test [8] were -7.6% (inactive) and -1.48% (inactive), respectively.

Regarding `Cc1onc(-c2ccccc2)c1C(N)=O`, the viability in test [1] was 91%; in test [3] it was 91% (inactive); in test [4], 97.7% (inactive); in test [5], 100% (inactive); in test [6] (setting [9]), 86.7%; in test [6] (setting [10]), 100%. Moreover, in test [2], the Her2 level was 93.5% (inactive). The differential viability (reversal) in test [6] (H69AR cells + 2 uM doxorubicin) is 13.8% (inactive). The inhibition was -1.32% (inactive) in test [7] and -4.35% (inactive) in test [8].

`COc1cccc(/C=N/n2c(C)nc3ccccc32)c1OC`: the viability in test [1] was 91%; in test [3], 91% (inactive); in test [4], 52.1% (inactive); in test [5] it was 91.9% (inactive); in test [6] (setting [9]) it was 88.3%; in test [6] (setting [10]), 91.9%. Besides, the Her2 level in test [2] was 93.5% (inactive). Besides, in test [6] (H69AR cells + 2 uM doxorubicin), the differential viability (reversal) was 3.66% (inactive). Also, the inhibition was -2.4% (inactive) in test [7] and -6.35% (inactive) in test [8].

On to `Cc1cc(Cl)ccc1OCCCC(=O)NO`, for which the viability in test [1] is 80.5%; in test [3], 80.5% (inactive); in test [4] it was 71.3% (inactive); in test [5], 2.07% (active); in test [6] (setting [9]), 22.7%; in test [6] (setting [10]), 2.07%. Moreover, the Her2 level in test [2] was 76% (inactive). Moreover, in test [6] (H69AR cells + 2 uM doxorubicin), the differential viability (reversal) was -20.7% (inactive). For the same molecule, the inhibition in test [7] is 2.18% (inactive); in test [8], 3.83% (inactive).

Regarding `CC(C)Cn1c(N)c(C(=O)COC(=O)c2ccc3c(c2)OCCO3)c(=O)n(C)c1=O`, the viability is 87% in test [1]; 87% (inactive) in test [3]; 71.3% (inactive) in test [4]; 91.8% (inactive) in test [5]; 98.6% in test [6] (setting [9]); 91.8% in test [6] (setting [10]). Also, the Her2 level in test [2] is 102% (inactive). In test [6] (H69AR cells + 2 uM doxorubicin), the differential viability (reversal) is -6.76% (inactive). The inhibition in test [7] is -4.46% (inactive); in test [8], 0.16% (inactive).
